In ChEMBL document CHEMBL1129982, “Structure-activity relationships in a series of orally active gamma-hydroxy butenolide endothelin antagonists” (J Med Chem, 1997):

Assays:
[1] = biological target: T1, Endothelin receptor type B (Homo sapiens, UniProt P24530); assay: Binding affinity against human cloned Endothelin B receptor expressed in CHO-K1 cells; format: cell-based
T1 sequence (P24530 whole entry): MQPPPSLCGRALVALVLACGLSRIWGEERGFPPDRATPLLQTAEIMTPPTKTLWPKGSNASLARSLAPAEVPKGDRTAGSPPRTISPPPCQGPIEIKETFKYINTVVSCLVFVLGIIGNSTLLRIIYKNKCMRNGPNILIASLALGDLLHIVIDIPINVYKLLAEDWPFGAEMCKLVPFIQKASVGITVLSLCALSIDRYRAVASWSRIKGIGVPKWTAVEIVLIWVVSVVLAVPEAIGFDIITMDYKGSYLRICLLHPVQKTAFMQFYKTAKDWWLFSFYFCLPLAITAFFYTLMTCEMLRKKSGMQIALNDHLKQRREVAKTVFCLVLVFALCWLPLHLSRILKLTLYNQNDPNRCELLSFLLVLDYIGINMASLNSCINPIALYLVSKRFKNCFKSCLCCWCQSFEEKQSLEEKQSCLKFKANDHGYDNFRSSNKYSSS
How it was run: (§1)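 Radioligand binding to cloned human ETA (Ltk⁻ cells) and ETB (CHO-K1 cells) receptors. […] Selectivity expressed as ETB IC50/ETA IC50.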

[2] = biological target: T2, Endothelin-1 receptor (Homo sapiens, UniProt P25101); assay: Binding affinity against human cloned endothelin A receptor expressed in LTK-cells; format: cell-based
T2 sequence (P25101 whole entry): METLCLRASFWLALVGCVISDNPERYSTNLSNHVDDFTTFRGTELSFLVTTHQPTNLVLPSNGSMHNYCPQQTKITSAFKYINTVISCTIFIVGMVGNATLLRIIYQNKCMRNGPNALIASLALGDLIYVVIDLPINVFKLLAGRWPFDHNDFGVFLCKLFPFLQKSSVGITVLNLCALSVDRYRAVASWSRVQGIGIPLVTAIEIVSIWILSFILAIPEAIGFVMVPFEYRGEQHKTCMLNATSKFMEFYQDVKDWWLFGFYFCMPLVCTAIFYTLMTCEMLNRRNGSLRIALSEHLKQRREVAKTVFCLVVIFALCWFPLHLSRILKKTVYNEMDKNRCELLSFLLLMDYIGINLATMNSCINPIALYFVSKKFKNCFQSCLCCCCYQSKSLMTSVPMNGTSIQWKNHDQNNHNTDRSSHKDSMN
How it was run: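 Radioligand binding to cloned human ETA (Ltk⁻ cells) and ETB (CHO-K1 cells) receptors. Selectivity expressed as ETB IC50/ETA IC50.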

[3] = biological target: Endothelin receptor, ET-A/ET-B (Homo sapiens) (UniProt P24530+P25101); assay: Selectivity of compound on ET B with respect to ET A receptor; format: protein assay; how it was run: as §1
[4] = biological target: T1, Endothelin receptor type B; assay: Inhibition of Endothelin B receptor mediated (ET-3) release of arachidonic acid from human cloned receptors expressed in CHO-K1 cells; format: cell-based
How it was run: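 Arachidonic acid release assay. ETA: rabbit renal artery vascular smooth muscle cells stimulated with ET-1. ETB: recombinant human receptors in CHO-K1 cells stimulated with ET-3.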

Compound | IC50 [1] [nM] | IC50 [2] [nM] | Selectivity [3] | IC50 [4] [nM]
COc1ccccc1C1(O)OC(=O)C(c2ccc3c(c2)OCO3)=C1Cc1ccccc1 (stereo unspecified) | > 2500 | 480 | – | –
CC(C)Oc1ccc(C2(O)OC(=O)C(c3ccc4c(c3)OCO4)=C2Cc2ccccc2)cc1 (stereo unspecified) | 11000 | 1150 | – | –
COc1ccc(C2(O)OC(=O)C(c3cc(OC)c(OC)c(OC)c3)=C2Cc2ccccc2)cc1 (stereo unspecified) | 1600 | 1300 | – | –
COc1ccc(C2(O)OC(=O)C(c3ccc4c(c3)OCO4)=C2Cc2ccc(Cl)c(Cl)c2)cc1 (stereo unspecified) | > 2500 | 150 | – | –
O=C1OC(O)(c2ccc(C(=O)O)cc2)C(Cc2ccccc2)=C1c1ccc2c(c1)OCO2 (stereo unspecified) | > 2500 | > 25000 | – | –
COc1ccc(C2(O)OC(=O)C(c3ccc4c(c3)OCO4)=C2Cc2ccc(N(C)C)cc2)cc1 (stereo unspecified) | 1800 | 28 | – | –
COc1ccc(C2(OC)OC(=O)C(c3ccc4c(c3)OCO4)=C2Cc2cc(OC)c(OC)c(OC)c2)cc1 (stereo unspecified) | > 2500 | 600 | – | –
CCc1ccc(C2(O)OC(=O)C(c3ccc4c(c3)OCO4)=C2Cc2ccccc2)cc1 (stereo unspecified) | > 2500 | 630 | – | –
COc1ccc(C2(O)OC(=O)C(c3ccc4c(c3)OCO4)=C2Cc2ccc([N+](=O)[O-])cc2)cc1 (stereo unspecified) | 17000 | 800 | – | –
COc1ccc(C2(O)OC(=O)C(c3cc(OC)cc(OC)c3)=C2Cc2ccccc2)cc1 (stereo unspecified) | 5200 | 46 | – | –
COc1ccc(C(=O)/C(Cc2ccc(NC(C)=O)cc2)=C(\C(=O)O)c2ccc3c(c2)OCO3)cc1 | – | – | – | 8200
COc1ccc(C2(O)OC(=O)C(c3ccc(OC)cc3OC)=C2Cc2ccccc2)cc1 (stereo unspecified) | – | 300 | – | –
COC(=O)c1ccc(C2(O)OC(=O)C(c3ccc4c(c3)OCO4)=C2Cc2ccccc2)cc1 (stereo unspecified) | > 2500 | 400 | – | –
COc1cccc(C2(O)OC(=O)C(c3ccc4c(c3)OCO4)=C2Cc2ccccc2)c1 (stereo unspecified) | 18000 | 500 | – | –
COc1ccc(C2(O)OC(=O)C(c3ccc4c(c3)OCO4)=C2CC2CCCCCC2)cc1 (stereo unspecified) | – | 35 | – | –
COc1ccc(C2(O)OC(=O)C(c3cc(OC)c4c(c3)OCO4)=C2Cc2cc(OC)c(OC)c(OC)c2)cc1C (stereo unspecified) | 180 | – | – | –
CSc1ccc(C2(O)OC(=O)C(c3ccc4c(c3)OCO4)=C2Cc2ccccc2)cc1 (stereo unspecified) | > 2500 | 170 | – | –
COc1cc(C2(O)OC(=O)C(c3ccc4c(c3)OCO4)=C2Cc2ccccc2)cc(OC)c1OC (stereo unspecified) | 4500 | 25 | – | –
COc1ccc(C2(O)OC(=O)C(c3ccc4c(c3)OCO4)=C2Cc2cccnc2)cc1 (stereo unspecified) | > 2500 | 40 | – | –
COc1ccc(C2(O)OC(=O)C(c3ccc4c(c3)OCO4)=C2Cc2ccc(OC)c(C)c2)cc1 (stereo unspecified) | 1140 | – | – | –

Compound | IC50 [1] [nM] | IC50 [2] [nM] | Selectivity [3] | IC50 [4] [nM]
COc1ccc(C2OC(=O)C(c3ccc4c(c3)OCO4)=C2Cc2cc(OC)c(OC)c(OC)c2)cc1 (stereo unspecified) | > 25000 | – | – | –
COc1ccc(C2(O)OC(=O)C(c3ccc4c(c3)OCO4)=C2Cc2cccc3ccccc23)cc1 (stereo unspecified) | > 2500 | 18 | – | –
O=C1OC(O)(c2ccc(OCc3ccccc3)cc2)C(Cc2ccccc2)=C1c1ccc2c(c1)OCO2 (stereo unspecified) | – | 950 | – | –
COc1ccc(C2(O)OC(=O)C(c3ccc4c(c3)OCO4)=C2Cc2cccc(C(F)(F)F)c2)cc1 (stereo unspecified) | > 2500 | 43 | – | –
COc1ccc(C2(O)OC(=O)C(c3ccc4c(c3)OCO4)=C2Cc2ccc(-c3ccccc3)cc2)cc1 (stereo unspecified) | – | 200 | – | –
COc1ccc(C2(O)OC(=O)C(c3ccc4c(c3)OCO4)=C2Cc2cccc(C(=O)O)c2)cc1 (stereo unspecified) | > 2500 | 50 | – | –
COc1ccc(C2(OC)OC(=O)C(c3ccc4c(c3)OCO4)=C2Cc2ccccc2)cc1 (stereo unspecified) | > 25000 | 300 | – | –
COc1ccc(C2(O)OC(=O)C(c3ccc4c(c3)OCO4)=C2Cc2ccc(C)cc2)cc1 (stereo unspecified) | > 2500 | – | – | –
CCC1=C(c2ccc3c(c2)OCO3)C(=O)OC1(O)c1ccc(OC)cc1 (stereo unspecified) | – | 320 | – | –
COc1ccc(C2OC(=O)C(c3ccc4c(c3)OCO4)=C2Cc2ccccc2)cc1 (stereo unspecified) | > 2500 | 700 | – | –
COc1ccc(CC2=C(c3ccc(OC)cc3)C(=O)OC2(O)c2ccc(OC)cc2)cc1 (stereo unspecified) | 9000 | – | – | –
COc1ccc(C2(O)OC(=O)C(c3cccc(OC)c3)=C2Cc2ccccc2)cc1 (stereo unspecified) | 12000 | 90 | – | –
COc1ccc(C2(O)OC(=O)C(c3ccc4c(c3)OCO4)=C2Cc2cccc([N+](=O)[O-])c2)cc1 (stereo unspecified) | > 25000 | 70 | – | –
COc1ccc(C(=O)/C(Cc2cc(OC)c(OC)c(OC)c2)=C(\C(=O)O)c2cc(OC)c3c(c2)OCO3)cc1C | – | – | – | 68
O=C1OC(O)(c2ccc3c(c2)OCO3)C(Cc2ccccc2)=C1c1ccc2c(c1)OCO2 (stereo unspecified) | – | 19 | – | –
COc1ccc(CC2=C(c3ccc(C)cc3)C(=O)OC2(O)c2ccc(OC)cc2)cc1 (stereo unspecified) | > 2500 | – | – | –
COc1ccc(C2(O)OC(=O)C(c3ccc(OC)c(OC)c3)=C2Cc2ccccc2)cc1 (stereo unspecified) | – | 70 | – | –
COc1ccc(C2(O)OC(=O)C(c3ccc4c(c3)OCO4)=C2Cc2cccc3c2CCc2ccccc2C3=O)cc1 (stereo unspecified) | 10000 | 16000 | – | –
COc1ccc(C2(O)OC(=O)C(c3cc(OC)ccc3OC)=C2Cc2ccccc2)cc1 (stereo unspecified) | > 2500 | 240 | – | –

Second part, the compound after the results:

IC50 [1] [nM] | IC50 [2] [nM] | Selectivity [3] | IC50 [4] [nM] | Compound
3000 | 4 | – | – | COc1ccc(C2(O)OC(=O)C(c3ccc4c(c3)OCO4)=C2Cc2ccc(S(C)(=O)=O)cc2)cc1 (stereo unspecified)
– | 11 | – | – | COc1ccc(C2(O)OC(=O)C(c3ccc4c(c3)OCO4)=C2Cc2cccc(OC)c2OC)cc1 (stereo unspecified)
640 | 6.7 | – | – | COc1ccc(C2(O)OC(=O)C(c3cc(OC)c4c(c3)OCO4)=C2Cc2ccccc2)cc1 (stereo unspecified)
– | 2.1 | – | – | COc1ccc(C2(O)OC(=O)C(c3ccc4c(c3)OCO4)=C2Cc2cc(OC)ccc2OC)cc1 (stereo unspecified)
240 | 0.5 | 480 | – | COc1ccc(C2(O)OC(=O)C(c3ccc4c(c3)OCO4)=C2Cc2cc(OC)c(OC)c(OC)c2)cc1C (stereo unspecified)
– | 1.8 | – | – | COc1ccc(C2(O)OC(=O)C(c3ccc4c(c3)OCO4)=C2Cc2cc(OC)c(OC)cc2OC)cc1 (stereo unspecified)
– | 1.7 | – | – | COc1ccc(C2(O)OC(=O)C(c3ccc4c(c3)OCO4)=C2Cc2cc(OC)cc(OC)c2)cc1 (stereo unspecified)
630 | 10 | – | – | COc1ccc(C2(O)OC(=O)C(c3ccc4c(c3)OCO4)=C2CC2CCCC2)cc1 (stereo unspecified)
225 | 13 | – | – | COc1ccc(C2(O)OC(=O)C(c3ccc4c(c3)OCO4)=C2CC2CCCCC2)cc1 (stereo unspecified)
260 | 3 | – | – | COc1ccc(C2(O)OC(=O)C(c3ccc4c(c3)OCO4)=C2Cc2cccc(OC)c2)cc1 (stereo unspecified)
> 250 | 8 | – | – | COc1ccc(C2(O)OC(=O)C(c3ccc4c(c3)OCO4)=C2Cc2ccc(O)cc2)cc1 (stereo unspecified)
> 2500 | 14 | – | – | COc1ccc(C2(O)OC(=O)C(c3ccc4c(c3)OCO4)=C2Cc2ccc3ccccc3c2)cc1 (stereo unspecified)
– | 11 | – | – | COC(=O)c1ccc(CC2=C(c3ccc4c(c3)OCO4)C(=O)OC2(O)c2ccc(OC)cc2)cc1 (stereo unspecified)
3200 | 10 | – | – | COc1ccc(C2(O)OC(=O)C(c3ccc4c(c3)OCO4)=C2Cc2nccc3ccccc23)cc1 (stereo unspecified)
2000 | 12 | – | – | COc1ccc(C2(O)OC(=O)C(c3ccc4c(c3)OCO4)=C2Cc2ccc(OC)c(OC)c2OC)cc1 (stereo unspecified)
1600 | 7.5 | – | – | COc1ccc(C2(O)OC(=O)C(c3ccc4c(c3)OCO4)=C2Cc2ccc3c(c2)OCCO3)cc1 (stereo unspecified)
16000 | 14 | – | – | COc1ccc(C2(O)OC(=O)C(c3ccc4c(c3)OCO4)=C2Cc2cc(OC)c3c(c2)OCO3)cc1 (stereo unspecified)
18000 | 11 | – | – | COc1ccc(C2(O)OC(=O)C(c3ccc4c(c3)OCO4)=C2Cc2ccccc2)cc1OC (stereo unspecified)
– | 8.5 | – | – | COC(=O)c1cccc(CC2=C(c3ccc4c(c3)OCO4)C(=O)OC2(O)c2ccc(OC)cc2)c1 (stereo unspecified)
– | 16 | – | – | COc1ccc(C2(O)OC(=O)C(c3ccc4c(c3)OCO4)=C2Cc2ccc3c(c2)OCO3)cc1 (stereo unspecified)
– | 12 | – | – | COc1ccc(C2(O)OC(=O)C(c3ccc4c(c3)OCO4)=C2Cc2ccccc2)cc1C (stereo unspecified)
– | 1.2 | – | – | COc1ccc(C2(O)OC(=O)C(c3ccc4c(c3)OCO4)=C2Cc2ccc(NC(C)=O)cc2)cc1 (stereo unspecified)
> 2500 | 3.9 | – | – | COc1ccc(C2(O)OC(=O)C(c3ccc4c(c3)OCO4)=C2Cc2ccc(SC)cc2)cc1 (stereo unspecified)
1410 | 8.2 | – | – | COc1ccc(C2(O)OC(=O)C(c3cc(OC)c4c(c3)OCO4)=C2Cc2ccccc2)cc1C (stereo unspecified)
– | 1.4 | – | – | COc1ccc(C2(O)OC(=O)C(c3ccc4c(c3)OCO4)=C2Cc2ccc(OC)c(OC)c2)cc1 (stereo unspecified)
> 2500 | 13 | – | – | COc1ccc(C2(O)OC(=O)C(c3ccc4c(c3)OCO4)=C2Cc2ccccc2)c(OC)c1 (stereo unspecified)
